This note sets out measurements from ChEMBL document CHEMBL3044699, “Synthesis and herbicidal activity of N-oxide derivatives” (2000).

Activity calls are given as the source filed them. No cut-off for these calls is given here.

Assay [1] relates to Triticum aestivum. The experiment in a line: Pre-emergence herbicidal activity against Triticum aestivum (wheat) assessed as reduction in radicular weight at 50 mol/ha relative to untreated control. In kind it is functional. On the set-up: scale not given: the % may be the effect or the level left. In outline:
(§1)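 Wheat was grown in sterilized sand flats at near-neutral pH and treated pre-emergence at 6.4–19.6 kg/ha in acetone-, DMSO- or Tween 80-containing vehicles. Length of first leaf, aerial weight and radicular weight were compared with untreated control and scored 4 (100–80% reduction), 3 (79–50%), 2 (49–20%), 1 (19–1%) or 0 (increase). Atrazine 2.5 kg/ha was the positive control. Duplicate runs; ANOVA.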

The test system of assay [2] is Triticum aestivum. The experiment in a line: Pre-emergence herbicidal activity against Triticum aestivum (wheat) assessed as germination seeds level at 50 mol/ha relative to untreated control. The class given is functional. The method in brief: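 Pre-emergence greenhouse assay on T. aestivum sown in sterilized sand in celled flats, with the medium near neutral pH. Compound was applied in acetone/H₂O, DMSO/H₂O, acetone/DMSO or acetone/DMSO/H₂O/Tween 80 at 6.4–19.6 kg/ha. Percentage of germinated seeds was calculated against untreated control. Atrazine (2.5 kg/ha, 12 mol/ha) was the positive control. Run in duplicate; ANOVA.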

The test system of assay [3] is Triticum aestivum. The experiment in a line: Pre-emergence herbicidal activity against Triticum aestivum (wheat) assessed as reduction in aerial weight at 50 mol/ha relative to untreated control. In kind it is functional. Further details: scale not given: the % may be the effect or the level left. The method in brief: as §1
The test system of assay [4] is Triticum aestivum. The experiment in a line: Post-emergence herbicidal activity against Triticum aestivum (wheat) at 50 mol/ha measured 10 days post compound application. In kind it is functional, organism-based. The method in brief:
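Post-emergence greenhouse test on T. aestivum, set up identically to the pre-emergence test: sterilized sand flats at near-neutral pH, application at 6.4–19.6 kg/ha in acetone/DMSO/water-based vehicles, and reduction of plant parameters versus untreated control scored on a 0–4 scale. Atrazine 2.5 kg/ha was the positive control. Duplicate; ANOVA.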

Assay [5] concerns Triticum aestivum. Description: Pre-emergence herbicidal activity against Triticum aestivum (wheat) assessed as reduction in length of the first leaf at 50 mol/ha relative to untreated control. The class given is functional. Further details: scale not given: the % may be the effect or the level left. In outline: as §1
Assay [6] has as its system Triticum aestivum. The experiment in a line: Stimulation of plant growth parameters in Triticum aestivum (wheat) assessed as increase in length of the first leaf at 50 mol/ha. The class given is functional, organism-based. In outline: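 Pre-emergence greenhouse whole-plant test on T. aestivum L. Seeds were grown in sterilized sand in celled flats, with the medium near neutral pH. Compound was applied in acetone/H₂O, DMSO/H₂O, acetone/DMSO or acetone/DMSO/H₂O/Tween 80 vehicle, at 6.4–19.6 kg/ha by weight. Length of first leaf was compared with untreated control, with a score of 0 marking an increase. Atrazine at 2.5 kg/ha was the positive control. Run in duplicate and analysed by ANOVA.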

In assay [7] the test system is Triticum aestivum. The experiment in a line: Stimulation of plant growth parameters in Triticum aestivum (wheat) assessed as increase in aerial weight at 50 mol/ha. The class given is functional, organism-based. In outline:
as §1

The test system of assay [8] is Triticum aestivum. The experiment in a line: Stimulation of plant growth parameters in Triticum aestivum (wheat) assessed as increase in radicular weight at 50 mol/ha. The class given is functional, organism-based. In outline:
as §1

For `Cc1c(/C=N/NC(N)=S)no[n+]1[O-]`, the Activity in assay [1] is listed as 4%; in assay [2] it was 92%; in assay [3] it was 4%.
In the case of `O=C(O)c1ccc2no[n+]([O-])c2c1`, the Activity in assay [1] is 1%; in assay [2] it was 100%; in assay [3], 1%; in assay [5], 1%. In addition, in assay [4], the outcome was inactive.
As for `Cc1c(C)[n+]([O-])c2cc(/C=N/NC(=O)NCCc3ccccc3)ccc2[n+]1[O-]`, the result in assay [6] and in assay [7] was Active. The results for the Activity in assay [1] and in assay [2] were 1% and 100%, respectively.
In the case of `COCCNC(=O)c1ccc2c(c1)no[n+]2[O-]`, the Activity in assay [1] worked out at 1%; in assay [2], 100%; in assay [3] it was 1%; in assay [5] it was 2%.
For `Cc1c(C=O)no[n+]1[O-]`, the figures for the Activity in assay [1], in assay [2] and in assay [5] were 1%, 100% and 1%, respectively. In addition, the outcome in assay [7] was Active.
In the case of `O=Cc1ccc2no[n+]([O-])c2c1` [6-FORMYLBENZO[C][1,2,5]OXADIAZOLE1-OXIDE], the Activity was 100% in assay [2], 1% in assay [3] and 2% in assay [5]. In addition, the outcome in assay [8] was Active.
Consider `CCCCNC(=O)c1ccc2c(c1)no[n+]2[O-]`, for which the Activity in assay [1] is on record as 3%; in assay [2], 46%; in assay [3] it was 3%; in assay [5], 3%.
As to `COC(=O)N/N=C/c1no[n+]([O-])c1C`, the Activity in assay [2] turned out to be 15%; in assay [3] it was 3%; in assay [5], 3%. Further, the result in assay [8] was Active.
With `O=Cc1c(-c2ccccc2)no[n+]1[O-]`, the results for the Activity in assay [1], in assay [2] and in assay [5] were 1%, 100% and 1%, respectively. Moreover, in assay [7], the outcome was Active.
Consider `NC(=S)N/N=C/c1c(-c2ccccc2)no[n+]1[O-]`, for which the Activity worked out at 3% in assay [1], 100% in assay [2] and 2% in assay [5]. The result in assay [7] was Active.
`Cc1ccc2no[n+]([O-])c2c1` [6-METHYLBENZO[C][1,2,5]OXADIAZOLE1-OXIDE]: the Activity is 3% in assay [1], 100% in assay [2], 3% in assay [3] and 3% in assay [5].
In the case of `COC(=O)N/N=C/c1c(-c2ccccc2)no[n+]1[O-]`, the Activity in assay [1] is on record as 2%; in assay [2], 100%; in assay [5], 2%. The result in assay [7] was Active.
As for `O=C1c2ccccc2C(=O)N1Cc1c(-c2ccccc2)no[n+]1[O-]`, the result in assay [6] and in assay [7] was Active. Further, the Activity in assay [1] worked out at 1%; in assay [2], 100%.
Take `[O-][n+]1onc(-c2ccccc2)c1CN1CCN(c2ncccn2)CC1`: the outcome in assay [1], in assay [3], in assay [4] and in assay [5] was inactive. Besides, in assay [2], the Activity is reported as 100%.
With `O=C(Nc1ccc(Cl)cc1)c1ccc2c(c1)no[n+]2[O-]`, the Activity in assay [1] stood at 4%; in assay [2] it was 96%; in assay [3], 3%; in assay [5], 3%.
On to `Cc1c(/C=N/NC(N)=O)no[n+]1[O-]`, for which the Activity in assay [1] was 3%; in assay [2], 89%; in assay [3], 4%.
On to `[O-][n+]1onc2ccccc21` [BENZO[C][1,2,5]OXADIAZOLE 1-OXIDE], for which the result in assay [1], in assay [3], in assay [4] and in assay [5] was inactive. In assay [2], the Activity is listed as 100%.
`O=C(c1ccc2c(c1)no[n+]2[O-])N1CCOCC1`: the Activity in assay [1] stood at 3%; in assay [2] it was 100%; in assay [3], 3%; in assay [5], 3%.
In the case of `O=C(NCCc1ccccc1)N/N=C/c1ccc2c(c1)no[n+]2[O-]`, the Activity was 2% in assay [1], 100% in assay [2], 2% in assay [3] and 2% in assay [5].
As to `[O-][n+]1onc(-c2ccccc2)c1CNc1ccc(Cl)cc1`, the Activity is recorded as 1% in assay [1], 100% in assay [2], 1% in assay [3] and 1% in assay [5].
In the case of `COc1ccc(NCc2c(-c3ccccc3)no[n+]2[O-])cc1`, the Activity came out at 1% in assay [1], 100% in assay [2], 1% in assay [3] and 1% in assay [5].
Regarding `[O-][n+]1onc(-c2ccccc2)c1CCl`, the Activity in assay [1] was 1%; in assay [2], 100%; in assay [3], 1%; in assay [5] it was 1%. The outcome in assay [4] was inactive.
Regarding `CCCCCCNC(=O)N/N=C/c1no[n+]([O-])c1C`, the Activity is reported as 3% in assay [1], 95% in assay [2], 4% in assay [3] and 3% in assay [5].
In the case of `COC(=O)N/N=C/c1ccc2nonc2c1`, the outcome in assay [6], in assay [7] and in assay [8] was Active. The Activity in assay [2] came to 100%.
For the compound `COC(=O)N/N=C/c1ccc2c(c1)no[n+]2[O-]`, the Activity in assay [1] came out at 3%; in assay [2], 75%; in assay [3], 1%; in assay [5], 1%.
Turning to `COC(=O)N/N=C/c1ccc2c(c1)[n+]([O-])c(C)c(C)[n+]2[O-]`, the result in assay [6], in assay [7] and in assay [8] was Active. The Activity in assay [2] amounted to 100%.
`[O-][n+]1onc(-c2ccccc2)c1CNc1ccc(Br)cc1`: the Activity in assay [1] is reported as 1%; in assay [2] it was 100%; in assay [3], 1%; in assay [5] it was 2%.
